Assay [1] has as its target Phospholipase A2, major isoenzyme (Sus scrofa) (UniProt P00592). In words: Inhibitory activity against Porcine pancreatic secretory Phospholipase A2 at 10 uM. A digest of the protocol: (§1)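 Enzyme diluted in 100 mM Tris-HCl, 1 mM CaCl2, pH 7.5; preincubated 5 min at 37 °C with test compound or vehicle, then 15 min with autoclaved oleate-labeled membranes as substrate. Stopped with ice-cold BSA in saline (final 0.07% w/v), centrifuged 2500g 10 min at 4 °C. Supernatant radioactivity counted by liquid scintillation; percent inhibition at 10 μM, means ± SEM, n = 6.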

The target in assay [2] is T1, Phospholipase A2 (Apis mellifera) (UniProt P00630).
T1 sequence (whole entry): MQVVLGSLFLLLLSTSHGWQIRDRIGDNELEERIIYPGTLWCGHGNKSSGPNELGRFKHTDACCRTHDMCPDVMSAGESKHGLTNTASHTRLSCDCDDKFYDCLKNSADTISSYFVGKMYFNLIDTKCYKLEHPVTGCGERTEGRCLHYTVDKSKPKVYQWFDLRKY
In words: Inhibitory activity against bee secretory Phospholipase A2 enzyme at 10 uM.

For assay [3], the target named is T2, Phospholipase A2, membrane associated (Homo sapiens) (UniProt P14555).
T2 sequence (whole entry): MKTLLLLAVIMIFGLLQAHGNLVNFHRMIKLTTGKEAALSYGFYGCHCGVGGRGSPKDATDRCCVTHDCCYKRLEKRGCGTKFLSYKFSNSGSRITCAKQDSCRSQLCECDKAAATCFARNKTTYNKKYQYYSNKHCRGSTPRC
In words: Inhibitory activity against human synovial Phospholipase at 10 uM. Summed up: as §1

Assay [4] relates to Phospholipase A2 (Naja naja). The experiment in a line: Inhibitory activity against naja naja secretory Phospholipase A2 at 10 uM. As to conditions: snake.
Assay [5] concerns the target T1, Phospholipase A2 (Apis mellifera). In words: Inhibitory activity against bee secretory Phospholipase A2 enzyme when pre-incubated for 15 minutes. Summed up:
(§2)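 Bee venom PLA2 was incubated at 41 °C with the test compound or methanol (control) in 100 mM Tris-HCl, 1 mM CaCl2, pH 7.5, for varied preincubation times. It was then diluted 2-fold with Tris buffer or with hydroxylamine (final 50 mM, pH 7.5) and held 2 h at 41 °C. PLA2 activity was then assayed. Final compound concentrations were 5–50 μM. n = 6.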

Assay [6] has the same target. In words: Inhibitory activity against bee secretory Phospholipase A2 enzyme when pre-incubated for 5 minutes. A digest of the protocol:
as §2

The target is the same in assay [7]. The experiment in a line: Inhibitory activity against bee secretory Phospholipase A2 enzyme when pre-incubated for 60 minutes. Summed up: as §2
For assay [8] the target is unchanged. In words: Inhibitory activity against bee secretory Phospholipase A2 enzyme when pre-incubated with Hydroxylamine for 15 minutes. Summed up:
as §2

Assay [9] shares this target. In words: Inhibitory activity against bee secretory Phospholipase A2 enzyme when pre-incubated with Hydroxylamine for 5 minutes. A digest of the protocol:
as §2

For assay [10] the target is unchanged. The experiment in a line: Inhibitory activity against bee secretory Phospholipase A2 enzyme when pre-incubated with Hydroxylamine for 60 minutes. Summed up: as §2
Assay [11] shares this target. In words: Inhibitory activity against bee secretory Phospholipase A2 enzyme when pre-incubated with Tris buffer for 15 minutes. A digest of the protocol:
as §2

The target is the same in assay [12]. The experiment in a line: Inhibitory activity against bee secretory Phospholipase A2 enzyme when pre-incubated with Tris buffer for 5 minutes. A digest of the protocol:
as §2

Assay [13] has the same target. The experiment in a line: Inhibitory activity against bee secretory Phospholipase A2 enzyme when pre-incubated with Tris buffer for 60 minutes. A digest of the protocol:
as §2

Assay [14] has as its system Mus musculus. In words: Inhibitory activity against carrageenan induced paw edema at a oral dose of 10 mg/kg in mouse 5 hours after carrageenan administration. It counts as functional. A digest of the protocol:
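Female Swiss mice (20–25 g) were fasted 12 h and dosed orally in ethanol/Tween 80/water (5:5:90), n = 6 per group. One hour later, 0.05 mL of 3% carrageenan was injected subplantar into the right hind paw. Edema was injected minus contralateral paw volume by plethysmometer, expressed as % inhibition versus control. ANOVA with Dunnett's test.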
In general terms: In the carrageenan paw model, swelling and tenderness develop within hours.

The target in a further assay is T3, Phospholipase A2 (Apis mellifera, UniProt P00630).
T3 sequence (P00630 whole entry): T1 sequence (whole entry)
The experiment in a line: Inhibitory activity against bee secretory Phospholipase A2 enzyme.

The target of assay [15] is T1, Phospholipase A2 (Apis mellifera). In words: Inhibition against bee secretory PLA2 enzyme when pre-incubated for 5 minutes. A digest of the protocol: as §2
Assay [16] has the same target. In words: Inhibitory activity against secretory PLA2 enzyme (Bee venom) when pre-incubated with Hydroxylamine for 15 minutes. Summed up:
as §2

Assay [17] has as its target T4, Phospholipase A2, membrane associated (Homo sapiens, UniProt P14555).
T4 sequence (P14555 whole entry): T2 sequence (whole entry)
The experiment in a line: Inhibitory activity against human synovial recombinant Phospholipase enzyme.

Assay [18] deals with Mus musculus. In words: Inhibitory activity against carrageenan induced paw edema at a oral dose of 10 mg/kg in mouse 3 hours after carrageenan administration. It counts as functional. Summed up: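 Female Swiss mice (20–25 g), fasted 12 h with water available, in groups of six, dosed orally (0.5 mL) in ethanol/Tween 80/water 5:5:90 1 h before subplantar injection of 0.05 mL 3% w/v carrageenan into right hind paw. Paw volumes read by plethysmometer; edema = injected minus contralateral volume; percent inhibition vs vehicle controls; ANOVA with Dunnett's test.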

In general, inhibition refers to the share of the control response that was lost under treatment. In general, inhibition in vivo refers to how much of the control response was suppressed. Lower therefore signals a response near the control. The term pIC50 denotes −log10 of the IC50, conventionally taken in molar units.

pIC50: −log10 of the molar value.

Sequence of Phospholipase A2, major isoenzyme (Sus scrofa) (P00592 23-146 limits assumed): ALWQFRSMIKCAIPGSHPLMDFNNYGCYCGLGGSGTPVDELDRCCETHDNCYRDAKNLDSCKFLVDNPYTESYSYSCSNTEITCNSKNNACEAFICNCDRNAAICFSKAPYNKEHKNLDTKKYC

On to `C/C=C/CC1=CCC(C2=CC(=O)OC2O)OC1O` (stereo unspecified), for which the inhibition in assay [1] was 15.1%; in assay [2], 24.8%; in assay [3], 21.2%; in assay [4] it was 1.8%.

With `O=C1C=C(C2CC=CCO2)C(O)O1` (stereo unspecified), the inhibition in assay [1] stood at 0.2%; in assay [2], 9.3%; in [3] it was 42.3%; in assay [4], 10.1%.

On to `CC1=C(CC/C(C)=C/CCC2=CC[C@H](C3=CC(=O)O[C@H]3O)O[C@H]2O)C(C)(C)CCC1`, for which the inhibition in assay [1] was determined as 32.3%; in assay [2], 62.5%; in assay [5], 63.3%; in [6], 49.5%; in assay [7] it was 91.1%; in [8] it was 28%. Besides, the inhibition turned out to be 21% in assay [9]; 43.1% in assay [10]; 44.2% in assay [11]; 42.4% in assay [12]; 47.3% in assay [13]; 93.2% in assay [3].

As to `O=C1C=C(C2CC=C(Cc3ccccc3)CO2)C(O)O1` (stereo unspecified), the inhibition in assay [1] turned out to be 17.4%; in [2], 30.3%; in assay [3], 15.5%; in assay [4] it was 7.6%.

Turning to `CC(C)=CCC/C(C)=C/CC/C(C)=C/CC1=CCC(C2=CC(=O)OC2O)OC1O` (stereo unspecified), the inhibition in vivo at 10 mg/kg with Mus musculus [14] is 43.2%; in the assay with Mus musculus [18] it was 42.9%. Moreover, the inhibition came to 39.8% in [1]; 48.4% in assay [15]; 84.2% in assay [2]; 70.3% in assay [5]; 95.1% in [7]; 39.1% in assay [9]. For the same molecule, the inhibition in assay [10] is 71.5%; in assay [11], 80.9%; in assay [12] it was 80.8%; in assay [13], 75.2%; in assay [16] it was 56.9%; in [3] it was 74.6%. In assay [4], this molecule registered an inhibition of 33.6%. Further, the pIC50 was 6.30 against Phospholipase A2 and 6.05 in assay [17].

For the molecule `CC1=CCC(C2=CC(=O)OC2O)OC1` (stereo unspecified), the inhibition in assay [1] is 5.6%; in assay [2] it was 8%; in [3], 0.1%; in [4], 1.4%.

Consider `C=C1CCC[C@H]2[C@](C)(CCC3=CCC(C4=CC(=O)OC4O)OC3)[C@H](C)CC[C@]12C` (stereo partly specified), for which the inhibition in assay [5] came to 93.7%; in assay [6], 85.8%; in [7] it was 100%; in [8] it was 89.4%; in assay [9] it was 81.9%; in assay [10], 99.3%. Also, the inhibition in assay [11] was determined as 95.4%; in assay [12], 95.4%; in [13], 98.4%.

On to `O=C1C=C(C2CC=CC(O)O2)C(O)O1` (stereo unspecified), for which the inhibition in assay [1] is 1%; in [2], 0.7%; in [3], 18.9%; in assay [4], 5.2%.

On to `O=C1C=C(C2CC=C(Cc3ccccc3)C(O)O2)C(O)O1` (stereo unspecified), for which the inhibition in [1] worked out at 16.1%; in [2], 16.1%; in [3] it was 11.9%; in [4] it was 7.1%.

On to `CC1=CCC(C2=CC(=O)OC2O)OC1O` (stereo unspecified), for which the inhibition in assay [1] turned out to be 6.8%; in assay [2], 14.9%; in assay [3], 3.2%; in assay [4], 3%.

Take `CC(C)=CCC/C(C)=C/CC/C(C)=C/CC1=CCC(C2=CC(=O)OC2O)OC1` (stereo unspecified): the inhibition in assay [1] amounted to 30%; in [2], 71.8%; in assay [5], 87.1%; in assay [6], 85.6%; in assay [7] it was 99.7%; in assay [8], 51.1%. Also, the inhibition in assay [9] amounted to 50.1%; in [10], 65.1%; in assay [11], 58.7%; in [12], 58.5%; in [13], 65.3%; in [3], 63.1%. For the same molecule, the results for the pIC50 (against Phospholipase A2; in assay [17]) were 5.77 and 5.38, respectively.

Turning to `COc1ccc2c(c1)c(CC(=O)O)c(C)n2C(=O)c1ccc(Cl)cc1` [INDOMETHACIN], the inhibition in vivo at 10 mg/kg with Mus musculus [14] was found to be 42.3%; with Mus musculus [18], 40%.

For the molecule `C/C=C/CC1=CCC(C2=CC(=O)OC2O)OC1` (stereo unspecified), the inhibition in assay [1] was 17.6%; in assay [2] it was 40.1%; in assay [3], 24.8%; in [4] it was 7.1%.

These data come from ChEMBL document CHEMBL1131063 (J Med Chem, 1998).
